Screening data (PubChem)
In the library only some 3.1% were active in any assay of this set; here they are far more common.
GalR3 antag – human GalR3 antagonism; inhibition, % at 3 µM; O60755; 0.44% of 360,000 active; HEK293 GalR3-CNG cAMP membrane potential fluorescence; galR3 body fused to GalR1 C-terminus;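 active means inhibition above the screen-wide average plus 3 SD, cut at about 13% in these data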;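 further: forskolin and galanin both at EC90 stimulate the cells; cAMP rise reported by CNG channel membrane potential dye signal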
Target sequence (O60755 1-299 limits assumed): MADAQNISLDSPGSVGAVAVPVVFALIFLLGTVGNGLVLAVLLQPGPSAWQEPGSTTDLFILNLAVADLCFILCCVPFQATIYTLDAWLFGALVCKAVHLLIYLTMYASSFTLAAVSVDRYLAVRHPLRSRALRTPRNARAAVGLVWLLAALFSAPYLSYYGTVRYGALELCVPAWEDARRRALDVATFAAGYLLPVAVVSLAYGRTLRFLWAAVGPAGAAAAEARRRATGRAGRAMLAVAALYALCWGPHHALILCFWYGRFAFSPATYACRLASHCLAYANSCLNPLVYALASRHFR
GPR7 antag – human neuropeptides B/W receptor 1 antagonism. GPR7-expressing cells, fluorescence antagonist assay. inhibition, % at 4.4 µM. 1.1% of 290,000 active; in the data active means inhibition above about 16%, passing the limit was not always enough;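 further: cells stimulated with the agonist NPW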
Target sequence (P48145 whole entry, looked up): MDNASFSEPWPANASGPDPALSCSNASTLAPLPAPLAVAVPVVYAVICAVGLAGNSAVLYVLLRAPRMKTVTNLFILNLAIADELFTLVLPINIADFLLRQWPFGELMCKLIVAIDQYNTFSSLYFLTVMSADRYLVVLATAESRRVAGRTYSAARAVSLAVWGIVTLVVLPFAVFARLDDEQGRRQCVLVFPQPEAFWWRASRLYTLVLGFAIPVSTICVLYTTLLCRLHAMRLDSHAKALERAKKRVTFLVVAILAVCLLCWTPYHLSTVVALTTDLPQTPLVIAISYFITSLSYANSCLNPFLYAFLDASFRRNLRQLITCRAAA
OX1R antag-1 – antagonists of human orexin 1 receptor; 0.43% of 330,000 active; O43613; inhibition, % at 5 µM; CHO/OX1R cells, Fluo-8 calcium fluorescence, orexin A; AID 434989;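 active means inhibition above its plate's threshold, mean inhibition of all tested compounds on the plate plus 3 SD, cut at about 37% in these data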
CHO parental Ca – signal in parental CHO cells, OX1R antagonist counter-screen; 0.63% of 330,000 active; AID 463079; parental CHO-K1, ATP-induced calcium, Fluo-8 fluorescence; inhibition, % at 5.6 µM;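 active means inhibition above that plate's mean sample inhibition plus 3 SD, cut at about 26% in these data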
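Assay system – parental CHO cells · Reagent – ATP stimulus · Detection – intracellular calcium via Fluo-8 no-wash fluorescent dye · Evaluation – percent inhibition of ATP-evoked calcium rise, normalized to controls · Controls – ATP wells versus no-ATP DMSO wells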
OX1R antag-2 – OX1R (human) antagonism. O43613. OX1R-expressing cells, FRET antagonist read-out. inhibition, % at 6.6 µM. 1.8% of 330,000 active. AID 485270; in the data active means inhibition mostly above about 38%, no sharp cut-off; inactive means mostly below about 40%
GalR3 conf – GalR3 (human) antagonism, confirmation; shares compounds with GalR3 antag; HEK293 GalR3 CNG cAMP biosensor, membrane potential fluorescence; galR3 fused to GalR1 carboxy tail; challenged with forskolin and galanin at EC90; inhibition, % at 3 µM; 59% of 1,600 active; AID 652245;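 active means inhibition above the primary screen's cutoff, the mean inhibition of all screened compounds plus 3 SD, cut at about 13% in these data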
CNG parental – parental cell agonism counter-screen for GalR3 antagonists | 10% of 1,600 active | shares compounds with GalR3 antag | activation, % at 3 µM | HEK293-CNG parental cells, cAMP membrane potential fluorescence; normalised: DMSO wells 0%, forskolin wells 100%; in the data active means activation above about 1.3%
A number is an active result; 0 = inactive; - = no result shown.

SMILES | GalR3 antag | GPR7 antag | OX1R antag-1 | CHO parental Ca | OX1R antag-2 | GalR3 conf | CNG parental
O=C(NC1CCCc2c1cnn2-c1ccccc1F)c1ccncc1 (centres undefined) | 32 | - | - | - | - | 75 | 0
COC(OC)c1ccnc(-c2ccc(OC(=O)c3cccs3)cc2)n1 | 17 | 0 | 0 | 0 | 0 | 0 | 0
CN(CC(=O)Nc1ccccc1Br)C(=O)c1cc(Cl)nc2ccccc12 | 0 | - | 0 | 0 | 0 | - | -
CCN(CC)S(=O)(=O)c1cccc(NC(=O)COC(=O)c2[nH]c(C)c(C(C)=O)c2C)c1 | 28 | - | - | - | - | 97 | 0
CCn1c2ccccc2c2cc(NC(=O)CC(C)=O)ccc21 | 0 | 0 | 0 | 0 | 0 | - | -
COc1ccc(S(=O)(=O)NCc2ccco2)cc1-c1nnc2c3ccccc3c(C)nn12 | 28 | 0 | 0 | 0 | 0 | 15 | 0
O=C(Nc1ccccc1Cl)c1cc(C2CCCCN2C(=O)CCCc2ccccc2)on1 (centres undefined) | 0 | - | - | - | - | - | -
COc1ccc(CN2C(=O)C(CC(=O)NC3CCCC3)CC(C(=O)N(C)C)=C2C)cc1 (centres undefined) | 0 | - | - | - | - | - | -
COc1ccc(C(=S)N2CCCCCC2)cc1 | 13 | 0 | 0 | 0 | 0 | 0 | 0
COc1cc2c(cc1OC)-c1cc(Nc3cccc(C)c3)nc(=O)n1CC2 | 53 | 0 | 0 | 0 | 0 | 59 | 0
O=C(O)CCC(=O)N1N=C(c2ccc(Br)cc2)CC1c1cccc(Br)c1 (centres undefined) | 0 | 0 | 0 | 0 | 0 | - | -
CC1CN(c2ccc([N+](=O)[O-])c(NCCOc3ccccc3)c2)CC(C)N1 (centres undefined) | 0 | 0 | 0 | 0 | 0 | - | -
Cc1ccc(NC(=O)Cc2ccc(Cl)c(Cl)c2)cc1S(=O)(=O)N(C)C | 0 | 0 | 0 | 0 | 0 | - | -
C[C@H](NC(=O)C[C@@H]1C[C@@H]2c3cc(NC(=O)C4CCC4)ccc3O[C@@H]2[C@@H](CO)O1)c1ccccc1 | 0 | - | - | - | - | - | -
COc1ccc(C2c3cc(OC)c(OC)cc3CC3C(=O)OCC32)cc1OC (centres undefined) | 62 | - | - | - | - | 65 | 0
O=C(Nc1cccc(S(=O)(=O)c2cccc(NC(=O)c3ccco3)c2)c1)c1ccco1 | 41 | 0 | 0 | 0 | 0 | 45 | 0
COc1ccc(CN2CCN(C(=O)c3ccc(S(=O)(=O)N4CCCCCC4)cc3)CC2)cc1 | 26 | - | - | - | - | 90 | 0
O=C(CSc1nnc(-c2cccnc2)s1)Nc1ccnc2ccccc12 | 90 | 0 | 0 | 0 | 0 | 119 | 0
CC(=O)c1ccc(Sc2nnnn2-c2ccccc2)c([N+](=O)[O-])c1 | 0 | 0 | 0 | 0 | 0 | - | -
CCN(CC)C(=O)CCCc1c[nH]c2ccccc12 | 0 | 0 | 0 | 0 | 0 | - | -
O=C(Nc1ccccn1)C1CCCN1S(=O)(=O)c1ccc(Cl)cc1 (centres undefined) | 0 | 0 | 0 | 0 | 0 | - | -
CN(C)S(=O)(=O)c1cccc(CSCc2cccc(S(=O)(=O)N(C)C)c2)c1 | 78 | 0 | 0 | 46 | 0 | 87 | 0
COc1ccc(N(CC(=O)Nc2ccccc2C)S(=O)(=O)c2c(C)[nH]c(=O)[nH]c2=O)cc1 | 14 | 0 | 0 | 0 | 0 | 0 | 0
CC1(C(=O)Nc2cccc(NS(C)(=O)=O)c2)Cc2c(-c3cccc(C(N)=O)c3)ccnc2O1 (centres undefined) | 0 | - | - | - | - | - | -
S=c1[nH]nc(C2CCCCC2)n1/N=C/c1ccc(Cl)cc1 | 0 | 0 | 0 | 0 | 0 | - | -
SMILES | GalR3 antag | GPR7 antag | OX1R antag-1 | CHO parental Ca | OX1R antag-2 | GalR3 conf | CNG parental
CCN(CC)S(=O)(=O)c1ccc(O)c(NC(=O)c2ccc(N3CCOCC3)c([N+](=O)[O-])c2)c1 | 23 | 0 | 0 | 0 | 0 | 0 | 0
COc1ccc(C(=O)NC2CCCc3c2cnn3-c2ccccc2F)cc1OC (centres undefined) | 68 | 0 | 0 | 0 | 0 | 42 | 0
Cc1c(C(=O)OCC(C)C)[nH]c2c1C(=O)CC(c1ccco1)C2 (centres undefined) | 17 | 0 | 0 | 0 | 0 | 0 | 2.5
O=C(Nc1ccccc1NS(=O)(=O)c1ccc(F)cc1)C1CCC1 | - | 0 | 0 | 0 | 0 | 0 | 0
COc1ccc(S(=O)(=O)N2CCOCC2)cc1NC(=O)Cc1ccc2c(c1)OCCO2 | 0 | - | 0 | 0 | 0 | - | -
CCc1c(C(=O)Nc2ccc(OC)c(Cl)c2)[nH]c(C)c1C(C)=O | 28 | 0 | 50 | 32 | 89 | 13 | 0
CCN(CC(=O)NCCCN1CCOCC1)S(=O)(=O)c1ccc(F)cc1 | 19 | 0 | 0 | 0 | 0 | 0 | 0
Cc1sc2ncnc(NCC3COc4ccccc4O3)c2c1C (centres undefined) | 100 | 0 | 0 | 62 | 0 | 105 | 0
O=C1C(Cl)=C(Nc2ccccc2)C(=O)c2ccccc21 | 0 | 0 | 0 | 0 | 0 | - | -
C/C(=N\NC(=O)CN1CCN(Cc2ccccc2)CC1)c1ccncc1 | 0 | 0 | 0 | 0 | 0 | - | -
CCOc1cc(CNCC2CCCN2CC)cc(Cl)c1OC (centres undefined) | 15 | 0 | 0 | 0 | 0 | 0 | 0
CC1=NNC(=O)/C1=C\c1cn(-c2ccccc2)nc1-c1ccccc1 | 48 | 55 | 96 | 92 | 0 | 55 | 0
COc1cccc(N2CCN(c3ncnc4c3[nH]c3ccc(F)cc34)CC2C)c1 (centres undefined) | 37 | 84 | 99 | 96 | 86 | 79 | 0
CNC(C)C#Cc1ccc2c(=O)c3c(OC)cccc3oc2c1 (centres undefined) | - | 0 | 0 | 0 | 0 | - | -
CCN(CC)CCNC(=O)C1(c2ccccc2)CCCCC1 | 0 | - | - | - | - | - | -
CCOC(=O)C1(Cc2cccc(OC)c2)CCN(CCO)CC1 | 18 | 0 | 0 | 0 | 0 | 0 | 0
COc1ccc(CCN2C(=O)CSC2=Nc2ccc(C(C)C)cc2)cc1OC | 84 | 0 | 0 | 29 | 0 | 96 | 0
C[C@H]1CN([C@@H](C)CO)C(=O)c2cccc(NC(=O)c3cnccn3)c2O[C@@H]1CN(C)C(=O)Nc1ccc2c(c1)OCO2 | 0 | - | 0 | 0 | 0 | - | -
COc1cc2c(cc1OC)-c1cc(Nc3ccccc3C)nc(=O)n1CC2 | 46 | 0 | 0 | 0 | 0 | 53 | 0
O=C(CCN1C(=O)/C(=C/c2cccs2)SC1=S)Nc1cccc(O)c1 | 0 | 0 | 0 | 0 | 0 | - | -
CCN1CC(=O)Nc2cc(S(=O)(=O)N3CCOCC3)ccc21 | 16 | 0 | 0 | 0 | 0 | 0 | 0
Cc1ccc(C2=N/C(=C\c3coc4ccccc4c3=O)C(=O)O2)cc1 | 0 | - | - | - | - | - | -
Cc1coc2c(C)c3oc(=O)c4c(c3cc12)CCC4 | - | 0 | - | - | - | - | -
CS(=O)(=O)N(CCc1ccccc1)CC(N)=O | 0 | 0 | 0 | 0 | 0 | - | -
Cc1cc(C)c(NC(=O)COC(=O)C23CC4CC(CC(O)(C4)C2)C3)c(Cl)c1 | 0 | - | 0 | 0 | 0 | - | -
O=C(CSc1cn(CCNC(=O)c2c(F)cccc2F)c2ccccc12)NCC1CCCO1 (centres undefined) | 0 | 0 | 0 | 0 | 0 | - | -
Cc1ccc(S(=O)(=O)N(C)C)cc1NC(=O)C1CCCCN1S(=O)(=O)c1ccccc1 (centres undefined) | 0 | - | 0 | 0 | 0 | - | -
CCN(CC)S(=O)(=O)c1ccc(NC(=O)c2ccc(CN3CCOCC3)cc2)cc1 | 101 | 0 | 0 | 0 | 0 | 106 | 0
